Reference: ChEMBL document CHEMBL3259710, “C-ring cannabinoid lactones: a novel cannabinergic chemotype” (ACS Med Chem Lett, 2014)

How the values were obtained:
Cannabinoid receptor 1 [1] = target: T1, Cannabinoid receptor 1 (Rattus norvegicus, UniProt P20272); experiment: Displacement of [3H]CP55940 from rat brain CB1 receptor
Procedure, shortened: (§1)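 Competition binding against [3H]CP-55,940. CB1 membranes came from rat brain; CB2 membranes came from HEK293 cells expressing mouse or human CB2. Ki was taken from competition curves by nonlinear regression. Three independent experiments were run in duplicate, and Ki is the mean of the three.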

Cannabinoid receptor 2 [2] = target: Cannabinoid receptor 2 (Mus musculus, UniProt P47936); experiment: Displacement of [3H]CP55940 from mouse […] CB2 receptor expressed in HEK293 cells; format: cell-based; procedure, shortened: as §1
Cannabinoid receptor 2 [3] = target: Cannabinoid receptor 2 (Homo sapiens, UniProt P34972); experiment: Displacement of [3H]CP55940 from human […] CB2 receptor expressed in HEK293 cells; format: cell-based; procedure, shortened: as §1
[4] = Selectivity ratio of Ki for mouse […] CB2 receptor to Ki for rat CB1 receptor
[5] = Selectivity ratio of Ki for human CB2 receptor to Ki for rat CB1 receptor
Cannabinoid receptor 1 [6] = target: T1, Cannabinoid receptor 1; experiment: Agonist activity at rat CB1 receptor expressed in HEK293 cells assessed as inhibition of forskolin-induced cAMP level; format: functional, cell-based
[7] = target: Cannabinoid receptor 1 (Rattus norvegicus) (UniProt P20272); experiment: Agonist activity at rat CB1 receptor expressed in HEK293 cells assessed as maximum inhibition of forskolin-induced cAMP level; format: functional, cell-based
[8] = Half life in mouse plasma; format: ADME, cell-free
Procedure, shortened: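 The compound was incubated in vitro with mouse plasma to test esterase hydrolysis to its acid metabolite. Half-life of the parent compound was determined.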

Sequence of Cannabinoid receptor 2 (Mus musculus, UniProt P47936) (P47936 whole entry): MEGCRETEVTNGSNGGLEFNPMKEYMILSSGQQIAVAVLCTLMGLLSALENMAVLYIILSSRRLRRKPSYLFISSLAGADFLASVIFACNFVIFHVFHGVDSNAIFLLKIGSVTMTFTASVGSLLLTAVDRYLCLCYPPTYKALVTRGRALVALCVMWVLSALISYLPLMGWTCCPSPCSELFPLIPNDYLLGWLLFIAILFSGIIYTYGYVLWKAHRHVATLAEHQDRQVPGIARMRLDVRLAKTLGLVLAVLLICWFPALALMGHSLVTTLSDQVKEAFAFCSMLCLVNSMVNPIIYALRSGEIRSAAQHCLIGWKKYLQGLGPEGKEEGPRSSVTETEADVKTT
Sequence of Cannabinoid receptor 2 (Homo sapiens, UniProt P34972) (P34972 whole entry): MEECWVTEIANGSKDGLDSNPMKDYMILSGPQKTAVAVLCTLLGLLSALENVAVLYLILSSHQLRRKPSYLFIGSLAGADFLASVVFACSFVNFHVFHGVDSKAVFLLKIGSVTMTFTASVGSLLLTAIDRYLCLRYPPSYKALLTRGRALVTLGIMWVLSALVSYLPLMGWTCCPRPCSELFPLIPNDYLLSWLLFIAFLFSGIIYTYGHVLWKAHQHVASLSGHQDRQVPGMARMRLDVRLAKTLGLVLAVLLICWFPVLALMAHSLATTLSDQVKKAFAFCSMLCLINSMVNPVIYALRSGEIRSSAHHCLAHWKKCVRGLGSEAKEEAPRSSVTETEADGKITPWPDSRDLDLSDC
T1 sequence (P20272 whole entry): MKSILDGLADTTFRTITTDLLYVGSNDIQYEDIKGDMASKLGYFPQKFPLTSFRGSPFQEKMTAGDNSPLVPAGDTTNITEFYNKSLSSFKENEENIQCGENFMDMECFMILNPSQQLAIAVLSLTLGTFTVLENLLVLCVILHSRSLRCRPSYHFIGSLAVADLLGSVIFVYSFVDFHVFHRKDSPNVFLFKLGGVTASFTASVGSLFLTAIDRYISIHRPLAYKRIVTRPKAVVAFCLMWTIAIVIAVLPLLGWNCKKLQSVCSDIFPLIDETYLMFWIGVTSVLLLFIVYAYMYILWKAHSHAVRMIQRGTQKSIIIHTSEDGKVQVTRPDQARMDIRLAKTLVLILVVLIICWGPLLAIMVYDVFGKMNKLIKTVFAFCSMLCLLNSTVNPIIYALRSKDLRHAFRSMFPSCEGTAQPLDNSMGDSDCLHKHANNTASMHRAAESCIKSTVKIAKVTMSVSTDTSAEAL
Sequence of Cannabinoid receptor 1 (Rattus norvegicus) (P20272 whole entry): as above

## CCCCCCC(C)(C)c1cc(O)c2c(c1)OC(C)(C)[C@@H]1CCC(=O)OC[C@@H]21
Cannabinoid receptor 1 [1]
  Ki: 4.6 nM
Cannabinoid receptor 2 [2]
  Ki: 792 nM
Cannabinoid receptor 2 [3]
  Ki: 52 nM
[4]
  Ratio Ki: 170
[5]
  Ratio Ki: 11
Cannabinoid receptor 1 [6]
  EC50: 184 nM
[7]
  inhibition: 41%

## CCCCCCC(C)(C)c1cc(O)c2c(c1)OC(C)(C)[C@H](CCO)[C@H]2CC(=O)O
Cannabinoid receptor 1 [1]
  Ki: > 1000 nM
Cannabinoid receptor 2 [2]
  Ki: > 1000 nM
Cannabinoid receptor 2 [3]
  Ki: > 1000 nM

## CCCCCc1cc(O)c2c(c1)OC(C)(C)[C@@H]1CCC(C)=C[C@@H]21 [DRONABINOL]
Cannabinoid receptor 2 [2]
  Ki: 40 nM

## CCCCCCC(C)(C)c1cc(O)c2c(c1)OC(C)(C)[C@H](CCC(=O)O)[C@H]2CO
Cannabinoid receptor 1 [1]
  Ki: > 1000 nM
Cannabinoid receptor 2 [2]
  Ki: > 1000 nM
Cannabinoid receptor 2 [3]
  Ki: > 1000 nM
[8]
  half-life: 15.1 min

## CCCCCCC(C)(C)c1cc(O)c2c(c1)OC(C)(C)[C@@H]1CCOC(=O)C[C@@H]21
Cannabinoid receptor 2 [3]
  Ki: 94 nM
